Calls of active or inactive are those of the source. The rule behind the calls is not given here.
Assays:
Huh-7 [1] = test: Cytotoxicity against human HuH7 cells assessed as cell impedance at IC25 to IC100 measured every 30 mins for 72 hrs by RT-CES assay; assay type: functional, cell-based; conditions: TDE = time-dependent effect
Procedure, shortened: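 Huh7 cells were seeded at 1000–5000 cells/well on electrode plates. […] Impedance was read as cell index every 10 min for the first 24 h, then every 30 min, over 72 h. Data were normalized to DMSO; inhibition (%) = [1 − (CI treated/CI DMSO)] × 100. Each experiment was run at least three times.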

[2] = Cytotoxicity against human FOCUS cells assessed as growth inhibition after 72 hrs by sulforhodamine B assay; assay type: functional, cell-based; conditions: Homo sapiens, FOCUS, 72 h; read-out: IC50
Procedure, shortened: (§1)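 Cells were grown at 37°C, 5% CO2 in DMEM with 10% FBS. They were seeded at 1000–3000 cells/well, grown 24 h, then exposed to compound at 2.5–40 µM for 72 h. Cells were fixed in 10% TCA for 1 h at 4°C, stained with 0.4% SRB in 1% acetic acid for 10 min, and the dye solubilized in 10 mM Tris. Absorbance was read at 515 nm; runs were in triplicate; IC50 was calculated, with fits of R2 0.8–1 accepted.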

[3] = Effect on un-phosphorylated beta-catenin level in human Mahlavu cells after 24 to 48 hrs by Western blot analysis; assay type: ADME, cell-based
Procedure, shortened: (§2)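 Cells were exposed to compound or DMSO control for 24 or 48 h. Lysates were loaded at […] protein per lane and immunoblotted with antibodies diluted 1:100 to 1:500 in 5% BSA-TBS-T. Targets were p-Akt (Ser473), Akt, p-GSK3-α/β (Ser21/9), GSK3-α/β, SAPK/JNK, p-SAPK/JNK (Thr183/Tyr185), PARP, p-β-catenin, β-catenin, cyclin D1, p-ASK1 (S83) and p-ASK1 (S966). Actin served as the loading control.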

[4] = biological target: T1, Mitogen-activated protein kinase kinase kinase 5 (Homo sapiens) (UniProt Q99683); test: Activation of ASK1 in human Mahlavu cells assessed as SAPK/JNK phosphorylation after 24 to 48 hrs by Western blot analysis; assay type: cell-based; procedure, shortened: as §2
T1 sequence (whole entry): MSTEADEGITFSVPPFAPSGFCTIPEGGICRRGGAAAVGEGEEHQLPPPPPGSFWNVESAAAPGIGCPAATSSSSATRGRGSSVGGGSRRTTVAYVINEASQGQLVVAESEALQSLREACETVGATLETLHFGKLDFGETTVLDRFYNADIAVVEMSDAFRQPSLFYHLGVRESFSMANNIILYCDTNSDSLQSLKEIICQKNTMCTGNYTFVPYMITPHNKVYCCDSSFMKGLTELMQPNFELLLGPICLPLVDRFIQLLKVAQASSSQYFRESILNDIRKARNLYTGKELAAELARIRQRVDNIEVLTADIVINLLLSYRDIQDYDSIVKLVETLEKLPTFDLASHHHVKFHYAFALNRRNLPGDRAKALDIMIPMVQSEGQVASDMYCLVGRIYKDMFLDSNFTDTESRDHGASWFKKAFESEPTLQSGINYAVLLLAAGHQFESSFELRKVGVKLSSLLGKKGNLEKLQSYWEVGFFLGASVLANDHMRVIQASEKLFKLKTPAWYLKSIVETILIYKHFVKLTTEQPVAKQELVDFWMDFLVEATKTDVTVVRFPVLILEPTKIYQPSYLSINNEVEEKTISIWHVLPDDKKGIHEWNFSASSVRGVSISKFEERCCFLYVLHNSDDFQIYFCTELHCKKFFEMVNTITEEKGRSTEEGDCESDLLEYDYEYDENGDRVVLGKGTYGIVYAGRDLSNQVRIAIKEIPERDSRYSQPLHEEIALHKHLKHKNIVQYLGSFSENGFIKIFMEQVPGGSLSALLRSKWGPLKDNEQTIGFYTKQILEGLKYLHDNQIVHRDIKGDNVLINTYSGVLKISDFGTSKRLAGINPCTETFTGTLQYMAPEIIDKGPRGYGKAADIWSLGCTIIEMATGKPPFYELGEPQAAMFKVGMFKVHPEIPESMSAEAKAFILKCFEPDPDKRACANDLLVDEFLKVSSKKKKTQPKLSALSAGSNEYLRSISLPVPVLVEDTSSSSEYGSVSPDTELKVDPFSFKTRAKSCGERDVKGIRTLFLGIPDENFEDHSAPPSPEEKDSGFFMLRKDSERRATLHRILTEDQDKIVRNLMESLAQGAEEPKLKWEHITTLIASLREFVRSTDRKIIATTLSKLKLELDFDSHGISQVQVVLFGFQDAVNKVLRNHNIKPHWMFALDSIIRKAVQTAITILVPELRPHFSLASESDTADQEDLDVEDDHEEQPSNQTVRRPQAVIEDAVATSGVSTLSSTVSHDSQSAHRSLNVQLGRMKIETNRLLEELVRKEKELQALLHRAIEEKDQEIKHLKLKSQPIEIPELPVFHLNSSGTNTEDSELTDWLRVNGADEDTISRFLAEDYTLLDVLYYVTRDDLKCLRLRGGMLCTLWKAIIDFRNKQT

Mahlavu [5] = test: Induction of oxidative stress in human Mahlavu cells assessed as ROS accumulation at 10 uM after 48 hrs by DCFH-DA staining based fluorescence microscopy; assay type: functional, cell-based
Procedure, shortened: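 Cells in 6-well dishes were treated with 10 µM compound or DMSO for 48 h. They were washed in PBS and stained for 15 min at 37°C in the dark with DCFH-DA solution (1 mM DCFH-DA, 10 mM glucose, 10 mM HEPES in PBS). After three PBS washes, cells were viewed by fluorescence microscopy. Selenium-deficient serum-free medium culture served as the positive control.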

Mahlavu [6] = test: Induction of oxidative stress in human Mahlavu cells assessed as ROS accumulation at 10 uM after 48 hrs by flow cytometry analysis; assay type: functional, cell-based
Procedure, shortened: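 Huh7 and Mahlavu cells were treated after 24 h with 10 µM compound or DMSO for 48 h. Cells were then trypsinized and processed with a MUSE oxidative stress kit for flow cytometric counting of ROS-positive cells. Cells grown in selenium-deficient serum-free medium served as the positive control.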

[7] = biological target: T1, Mitogen-activated protein kinase kinase kinase 5 (Homo sapiens); test: Activation of ASK1 in human Mahlavu cells assessed as Ser83 phosphorylation after 24 to 48 hrs by Western blot analysis; assay type: cell-based; procedure, shortened: as §2
Huh-7 [8] = test: Induction of apoptosis in human HuH7 cells assessed as decrease in cyclin D1 level after 24 to 48 hrs by Western blot analysis; assay type: functional, cell-based; procedure, shortened: as §2
[9] = Cytotoxicity against human SNU475 cells assessed as growth inhibition after 72 hrs by sulforhodamine B assay; assay type: functional, cell-based, SNU-475; conditions: Homo sapiens, SNU-475, 72 h; read-out: IC50; procedure, shortened: as §1
Huh-7 [10] = test: Induction of cell cycle arrest in human HuH7 cells assessed as accumulation at subG1 phase at 10 uM after 24 to 48 hrs by propidium iodide staining based FACS analysis; assay type: functional
Procedure, shortened: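 Huh7 cells were seeded at 300,000 per 100-mm dish. After 24 h they were treated with 10 µM compound or DMSO for 24 h and 48 h. Cells were trypsinized, fixed in ice-cold 70% ethanol and stored at −20 °C. They were then stained with propidium iodide and cell-cycle distribution, including SubG1, was read by flow cytometry.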

Activity [4] | Activity [7] | Compound | Activity (Huh-7 [1]) | IC50 [2] | Activity [3] | Activity (Mahlavu [5]) | Activity (Mahlavu [6]) | Activity (Huh-7 [8]) | IC50 [9] | Activity (Huh-7 [10])
Active | Active | COc1ccc(C2=Nn3c(nnc3C(C)c3ccc(CC(C)C)cc3)SC2)cc1 (stereo not given) | tde | 2.4 µM | Non-toxic | Active | Active | Active | 8.5 µM | Active
Active | Active | Cc1ccc(C2=Nn3c(nnc3C(C)c3ccc(CC(C)C)cc3)SC2)cc1 (stereo not given) | tde | 6.8 µM | Non-toxic | Active | Active | Active | 8.7 µM | Active
